The record followed here is ChEMBL document CHEMBL3588768, “Synthesis and bioactivity of tripolinolate A from Tripolium vulgare and its analogs” (Bioorg Med Chem Lett, 2015).

Assay [1] deals with Staphylococcus aureus. Put plainly: Antimicrobial activity against Staphylococcus aureus after 5 to 12 hrs by micro broth dilution assay. In kind it is functional, organism-based.
Assay [2] has as its system Escherichia coli. Put plainly: Antimicrobial activity against Escherichia coli after 5 to 12 hrs by micro broth dilution assay. Format: functional, organism-based. (In general: In broth dilution the organism is exposed to a series of concentrations in liquid medium.)
Assay [3] has as its system U-87 MG. Put plainly: Antiproliferative activity against human U87MG cells after 72 hrs by sulforhodamine B assay. In kind it is functional, cell-based, U-87MG ATCC. The procedure, abridged:
(§1)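 Sulforhodamine B assay on glioma (U251, U87-MG) and colorectal (HCT-15, SW620) cancer cells. Cells were exposed to a range of compound concentrations for 72 h, then stained with SRB. IC50 values were derived from the dose–response. Doxorubicin served as positive control.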
In general terms: The SRB assay estimates cell density from bound dye.

For assay [4], the system named is U-251. Briefly: Antiproliferative activity against human U251 cells after 72 hrs by sulforhodamine B assay. Format: functional, cell-based. The conditions noted are these: U-251, 72 h. In outline: as §1
The subject of assay [5] is HCT-15. Put plainly: Antiproliferative activity against human HCT15 cells after 72 hrs by sulforhodamine B assay. In kind it is functional, cell-based. The conditions noted are these: HCT-15, 72 h. In outline:
as §1

Assay [6] deals with SW-620. Briefly: Antiproliferative activity against human SW620 cells after 72 hrs by sulforhodamine B assay. Format: functional, cell-based. The conditions noted are these: SW-620, 72 h. In outline:
as §1

Assay [7] has as its system U-87 MG. Briefly: Induction of apoptosis in human U87MG cells assessed as early apoptotic cells at 10 uM after 72 hrs by annexin V-FITC/PI staining-based flow cytometric analysis (reference value: 3.41%). In kind it is functional, U-87MG ATCC. In general terms: Flow cytometry measures light scatter and fluorescence of single cells or particles in a stream.
For assay [8], the system named is U-87 MG. Briefly: Induction of apoptosis in human U87MG cells assessed as late apoptotic cells at 10 uM after 72 hrs by annexin V-FITC/PI staining-based flow cytometric analysis (reference value: 3.23%). Format: functional, U-87MG ATCC.
The test system of assay [9] is U-87 MG. Briefly: Induction of apoptosis in human U87MG cells assessed as total apoptotic cells at 10 uM after 72 hrs by annexin V-FITC/PI staining-based flow cytometric analysis (reference value: 6.64%). In kind it is functional, U-87MG ATCC.
Assay [10] deals with U-87 MG. Put plainly: Induction of apoptosis in human U87MG cells assessed as viable cells at 10 uM after 72 hrs by annexin V-FITC/PI staining-based flow cytometric analysis (reference value: 93.12%). Format: functional, U-87MG ATCC. The conditions noted are these: read-out: Activity.
Assay [11] concerns U-87 MG. Briefly: Induction of apoptosis in human U87MG cells assessed as necrotic cells at 10 uM after 72 hrs by annexin V-FITC/PI staining-based flow cytometric analysis (reference value: 0.24%). In kind it is functional, U-87MG ATCC.

Active and inactive are the calls of the source. No cut-off for these calls is given here.

On to `CC(C)[C@@H](C)/C=C/[C@@H](C)[C@H]1CCC2=C3C=CC4=CC(=O)CC[C@]4(C)[C@H]3CC[C@@]21C`, for which the inhibition result in assay [1] and in assay [2] was “inactive” throughout.

By IC50 is commonly meant the concentration needed to halve the response being measured. In the case of `CCCC(=O)OC/C=C/c1ccc(OC(=O)CCC)c(OC)c1`, the IC50 in assay [3] is 17.3 µM; in assay [4], above 50 µM; in [5] it was 28.8 µM; in [6], 7.85 µM. The inhibition result in assay [1] and in assay [2] was “inactive” each time.

`CCCCCC(=O)OC/C=C/c1ccc(OC(=O)CCCCC)c(OC)c1`: the inhibition entry in assay [1] and in assay [2] was “inactive” each time.

As to `CCCCCCCCCCCCCCCCCCCCOC(=O)/C=C/c1ccc(O)cc1`, the inhibition result in [1] and in [2] was “inactive” throughout.

On to `CCCC(=O)c1c(O)cc(O)cc1O[C@@H]1O[C@H](CO)[C@@H](O)[C@H](O)[C@H]1O`, for which the IC50 in assay [3] is 3.89 µM; in assay [4], 19.7 µM; in [5], 1.91 µM; in [6] it was 0.41 µM. Besides, the inhibition entry in assay [1] and in assay [2] was “inactive” throughout.

`CCCCC(=O)OC/C=C/c1ccc(OC(=O)CCCC)c(OC)c1`: the inhibition result in [1] and in assay [2] was “inactive” in each case.

Turning to `COc1cc(/C=C/COC(C)=O)ccc1OC(=O)C(C)C`, the inhibition entry in assay [1] and in assay [2] was “inactive” throughout.

As for `COc1cc(/C=C/CO)ccc1O`, the inhibition result in assay [1] and in assay [2] was “inactive” throughout.

`C/C(=C\CO)CCC[C@H](C)CCC[C@H](C)CCCC(C)C` [TRANS-PHYTOL]: the IC50 stood at 8.02 µM in assay [3], 27.8 µM in assay [4], 22.5 µM in assay [5] and 5.85 µM in assay [6]. Moreover, the inhibition entry in [1] and in assay [2] was “inactive” throughout.

As for `COC(=O)/C=C/c1ccc(O)c(OC)c1`, the inhibition result in assay [1] and in [2] was “inactive” in each case.

Take `CCCC(=O)Oc1ccc(/C=C/COC(=O)CC(C)C)cc1OC`: the inhibition result in assay [1] and in assay [2] was “inactive” throughout.

As to `CCCC(=O)OC/C=C/c1ccc(OC(=O)CC(C)C)c(OC)c1`, the inhibition entry in assay [1] and in [2] was “inactive” throughout.

`COc1cccc2c1C(=O)c1c(O)c3c(c(O)c1C2=O)C[C@@](O)(C(=O)CO)C[C@@H]3O[C@H]1C[C@H](N)[C@H](O)[C@H](C)O1` [DOXORUBICIN]: the half-maximal inhibitory concentration (IC50) came out at 0.93 µM in assay [3], 2.2 µM in [4], 1.13 µM in [5] and 1.33 µM in assay [6]. In addition, the Activity in assay [7] is 20.15%; in [8], 11.02%; in assay [9], 31.17%; in assay [11] it was 0.6%. Moreover, the viability at 10 µM in assay [10] was 68.2%. The inhibition entry in [1] and in [2] was “inactive” throughout.

With `CCCC(=O)Oc1ccc(/C=C/COC(C)=O)cc1OC`, the IC50 was found to be 10.5 µM in [3], 45.7 µM in [4], 17.1 µM in assay [5] and 7.59 µM in assay [6]. Also, the inhibition result in assay [1] and in assay [2] was “inactive” each time.

Regarding `O=C(/C=C/c1ccc(O)c(O)c1)O[C@@H]1[C@H](O)C[C@@](O)(C(=O)O)C[C@H]1OC(=O)/C=C/c1ccc(O)c(O)c1`, the inhibition entry in [1] and in [2] was “inactive” each time.

As for `COc1cc(/C=C/COC(=O)C(C)C)ccc1OC(C)=O`, the inhibition result in [1] and in assay [2] was “inactive” in each case.

Consider `CC1=C(C)C(=O)C(CC[C@](C)(O)CCC[C@H](C)CCC[C@H](C)CCCC(C)C)=C(C)C1=O`, for which the inhibition entry in assay [1] and in [2] was “inactive” in each case.

Take `O=C(/C=C/c1ccc(O)c(O)c1)O[C@@H]1C[C@](O)(C(=O)O)C[C@@H](OC(=O)/C=C/c2ccc(O)c(O)c2)[C@H]1O`: the inhibition result in assay [1] and in [2] was “inactive” throughout.

With `O=c1c(O[C@@H]2O[C@H](CO)[C@@H](O)[C@H](O)[C@H]2O)c(-c2ccc(O)cc2)oc2cc(O)cc(O)c12` [ASTRAGALIN], the IC50 in assay [3] stood at 3.12 µM; in [4] it was 37.6 µM; in [5], 23.5 µM; in assay [6], 4.6 µM. In addition, the inhibition result in [1] and in assay [2] was “inactive” in each case.

Regarding `CCC(=O)Oc1ccc(/C=C/COC(C)=O)cc1OC`, the inhibition entry in assay [1] and in assay [2] was “inactive” each time.

Turning to `O=C(/C=C/c1ccc(O)c(O)c1)O[C@H]1[C@H](O)C[C@](O)(C(=O)O)C[C@H]1OC(=O)/C=C/c1ccc(O)c(O)c1`, the inhibition entry in [1] and in assay [2] was “inactive” throughout.

Take `CC(C)[C@H](C)/C=C/[C@@H](C)[C@H]1CCC2=C3C=CC4=CC(=O)CC[C@]4(C)[C@H]3CC[C@@]21C`: the inhibition entry in assay [1] and in [2] was “inactive” in each case.

Take `CCC(=O)OC/C=C/c1ccc(OC(C)=O)c(OC)c1`: the inhibition result in assay [1] and in [2] was “inactive” in each case.

Turning to `CCCCCCCCCCCCCCCCCCCCOC(=O)/C=C/c1ccc(O)c(OC)c1`, the half-inhibitory concentration (IC50) in assay [3] amounted to 5.24 µM; in [4] it was 26.8 µM; in assay [5], 15.1 µM; in assay [6], 5.25 µM. Also, the inhibition entry in [1] and in assay [2] was “inactive” each time.

As to `CC[C@H](C)C(=O)OC/C=C/c1ccc(OC(C)=O)c(OC)c1`, the concentration for half-maximal inhibition (IC50) in [3] is 15 µM; in assay [4] it was 28.1 µM; in assay [5], 34.1 µM; in [6], 21.9 µM. Moreover, the inhibition entry in assay [1] and in [2] was “inactive” each time.

With `COc1cc(/C=C/COC(=O)CC(C)C)ccc1OC(=O)CC(C)C`, the inhibition entry in assay [1] and in [2] was “inactive” throughout.

`COc1cc(/C=C/COC(=O)C(C)C)ccc1OC(=O)C(C)C`: the half-maximal inhibitory concentration (IC50) in assay [3] is 29.4 µM; in assay [4] it was above 50 µM; in assay [5], 34.6 µM; in assay [6], 35.5 µM. Moreover, the inhibition entry in assay [1] and in assay [2] was “inactive” throughout.

In the case of `CCCC(=O)OC/C=C/c1ccc(OC(C)=O)c(OC)c1`, the IC50 in [3] was 18.5 µM; in assay [4] it was 33.3 µM; in assay [5], 22.8 µM; in assay [6], 10.2 µM. Also, the inhibition result in [1] and in assay [2] was “inactive” throughout.

As to `CC[C@H](C)C(=O)OC/C=C/c1ccc(OC(=O)[C@@H](C)CC)c(OC)c1`, the inhibition result in assay [1] and in assay [2] was “inactive” in each case.

`CCCCCCC(=O)OC/C=C/c1ccc(OC(=O)CCCCCC)c(OC)c1`: the inhibition result in assay [1] and in assay [2] was “inactive” throughout.

For `CCC(=O)OC/C=C/c1ccc(OC(=O)CC)c(OC)c1`, the 50% inhibitory concentration (IC50) in assay [3] is 28.8 µM; in assay [4], 52.6 µM; in assay [5], 29.6 µM; in [6], 47.4 µM. Besides, the inhibition result in assay [1] and in assay [2] was “inactive” in each case.

As for `COc1cc(/C=C/C(=O)O)ccc1O`, the inhibition entry in assay [1] and in assay [2] was “inactive” each time.

For `CCCCCCCC(=O)OC/C=C/c1ccc(OC(=O)CCCCCCC)c(OC)c1`, the inhibition entry in [1] and in assay [2] was “inactive” throughout.
